SMILES strings stand for the structures. The source made the active and inactive calls. The rule behind the calls is not given here.

The first experiment deals with Hepatitis C virus. The experiment in a line: Antiviral activity against HCV infected in human HUH7 cells assessed as inhibition of viral subgenomic RNA replication in presence of 10% fetal calf serum. It is filed as functional, organism-based, Hepacivirus hominis. To be noted: Huh-7. An outline of the steps: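 Replication of subgenomic HCV RNA was measured in HUH-7 replicon cells using a modified Bartenschlager procedure. Results are reported as EC50 in µM.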
Broadly, the EC50 is the concentration needed to bring the measured effect to its halfway point. On to `O=C(Nc1ccc(O)cc1)c1ccc(N2CCN(C(=O)Oc3ccccc3)CC2)cc1`, for which the concentration giving a half-maximal response (EC50) worked out at 4100 nM.
`CC(C)(C)OC(=O)N1CCN(c2ccc(C(=O)Nc3ccc(C(=O)c4ccccc4)cc3)cc2)CC1`: the concentration for a half-maximal effect (EC50) was 690 nM.
Same read-out and setting: in the case of `CCOC(=O)N1CCN(c2ccc(C(=O)Nc3ccc(O)cc3)cc2)CC1` it was 9600 nM; in that of `CC(C)(C)OC(=O)C1CCN(c2ccc(C(=O)Nc3ccc(O)cc3)cc2)CC1`, 1600 nM; in that of `CN(C(=O)c1ccc(N2CCN(C(=O)OC(C)(C)C)CC2)cc1)c1ccc(O)cc1`, more than 10000 nM.
Consider `CC(C)(C)OC(=O)N1CCN(c2cccc(C(=O)Nc3ccc(O)cc3)c2)CC1`, for which the EC50 is more than 10000 nM.
Still for that read-out and setting: in the case of `CC(C)(C)OC(=O)N1CCC(c2ccc(C(=O)Nc3ccc(O)cc3)cc2)CC1` it was 1700 nM; in that of `CN(C)c1ccc(NC(=O)c2ccc(N3CCN(C(=O)OC(C)(C)C)CC3)cc2)cc1`, more than 10000 nM; in that of `CC(C)(C)OC(=O)N1CCN(c2ccc(C(=O)Nc3ccc(O)cc3)cc2)CC1`, 160 nM.
The same measure, in the same setting: in the case of `CN(CCNC(=O)OC(C)(C)C)c1ccc(C(=O)Nc2ccc(O)cc2)cc1` it was more than 10000 nM.
Consider `CC(C)(C)OC(=O)N1CCN(c2ccc(C(=O)Nc3ccc(/C=C/c4ccc(O)cc4)cc3)cc2)CC1`, for which the EC50 is 140 nM.
For the compound `O=C(Nc1ccc(O)cc1)c1ccc(N2CCN(C(=O)Nc3ccccc3)CC2)cc1`, the EC50 stood at 19600 nM.
With `CC(C)(C)C(=O)N1CCN(c2ccc(C(=O)Nc3ccc(O)cc3)cc2)CC1`, the EC50 is 780 nM.
As for `O=C(Nc1ccc(O)cc1)c1ccc(N2CCN(C(=O)NCc3ccccc3)CC2)cc1`, the EC50 was 2700 nM.
`CC(C)(C)NC(=O)N1CCN(c2ccc(C(=O)Nc3ccc(O)cc3)cc2)CC1`: the concentration giving a half-maximal response (EC50) was found to be 470 nM.
Consider `CC(C)(C)OC(=O)N1CCN(c2ccc(C(=O)N[C@H]3CC[C@H](O)CC3)cc2)CC1`, for which the EC50 was more than 10000 nM.
In the case of `CC(=O)Nc1ccc(NC(=O)c2ccc(N3CCN(C(=O)OC(C)(C)C)CC3)cc2)cc1`, the EC50 was more than 10000 nM.
Regarding `CC(C)(C)OC(=O)N1CCN(c2ccc(C(=O)Nc3cc[n+]([O-])cc3)cc2)CC1`, the EC50 was more than 10000 nM.
On the same count and under the same terms, in the case of `CC(C)(C)OC(=O)N1CCN(c2ccc(C(=O)Nc3ccc(C#N)cc3)cc2)CC1` it was 5600 nM; in that of `CC(C)(C)OC(=O)N1CCN(c2ccc(C(=O)Nc3ccccc3)cc2)CC1`, more than 10000 nM.
As for `O=C(Nc1ccc(O)cc1)c1ccc(N2CCN(C(=O)OCc3ccccc3)CC2)cc1`, the EC50 turned out to be 550 nM.
Still for that read-out and setting: the result for `CC(C)(C)OC(=O)N1CCN(c2ccc(C(=O)Nc3ccc(F)cc3)cc2)CC1` reads more than 10000 nM; that for `CC(C)(C)OC(=O)N1CCN(c2ccc(C(=O)Nc3cccc(Br)c3)cc2)CC1`, 580 nM.

The test system of the next experiment is Hepacivirus hominis. In words: Inhibition of HCV NS5B deltaC55 polymerase.
Conditions: not given
An outline of the steps: (§1)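 Cell-free polymerase assays used purified NS5B in its ΔC55 and ΔC21 truncated forms.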
For the compound `CC(C)(C)OC(=O)N1CCN(c2ccc(C(=O)Nc3ccc(O)cc3)cc2)CC1`, the outcome was inactive.

The test system of the next experiment is Hepacivirus hominis. In words: Inhibition of ATPase activity of HCV NS3/4A protease up to 10 uM.
Conditions: not given
An outline of the steps: (§2)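 Cell-free assays used purified protein, either the full-length NS3-4A complex or the separate protease and helicase domains. Compound was tested at concentrations up to 10 µM.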
Turning to `CC(C)(C)OC(=O)N1CCN(c2ccc(C(=O)Nc3ccc(O)cc3)cc2)CC1`, the result was inactive.

The test system of another experiment is Hepacivirus hominis. In words: Inhibition of HCV NS5B deltaC21 polymerase.
Conditions: not given
An outline of the steps:
as §1
Turning to `CC(C)(C)OC(=O)N1CCN(c2ccc(C(=O)Nc3ccc(O)cc3)cc2)CC1`, the result was inactive.

For a further experiment, the system named is Hepacivirus hominis. The experiment in a line: Inhibition of helicase activity of HCV NS3/4A protease up to 10 uM.
Conditions: not given
Summed up:
as §2
On to `CC(C)(C)OC(=O)N1CCN(c2ccc(C(=O)Nc3ccc(O)cc3)cc2)CC1`, for which the result was inactive.

(Values after ChEMBL document CHEMBL1153285, “Synthesis and SAR of piperazinyl-N-phenylbenzamides as inhibitors of hepatitis C virus RNA replication in cell culture” (Bioorg Med Chem Lett, 2009).)
